# In article PMC3137751 (Biochemistry, 2010):
# Changes are numbered by the printed parent chain. Numbers in names are those of the source.
# B1: IDH1/IDH2 (Saccharomyces cerevisiae S288C) (protein)
# chain 1: ATAAQAERTLPKKYGGRFTVTLIPGDGVGKEITDSVRTIFEAENIPIDWETINIKQTDHKEGVYEAVESLKRNKIGLKGLWHTPADQTGHGSLNVALRKQLDIYANVALFKSLKGVKTRIPDIDLIVIRENTEGEFSGLEHESVPGVVESLKVMTRPKTERIARFAFDFAKKYNRKSVTAVHKANIMKLGDGLFRNIITEIGQKEYPDIDVSSIIVDNASMQAVAKPHQFDVLVTPSMYGTILGNIGAALIGGPGLVAGANFGRDYAVFEPGSRHVGLDIKGQNVANPTAMILSSTLMLNHLGLNEYATRISKAVHETIAEGKHTTRDIGGSSSTTDFTNEIINKLSTM
# chain 2: ATVKQPSIGRYTGKPNPSTGKYTVSFIEGDGIGPEISKSVKKIFSAANVPIEWESCDVSPIFVNGLTTIPDPAVQSITKNLVALKGPLATPIGKGHRSLNLTLRKTFGLFANVRPAKSIEGFKTTYENVDLVLIRENTEGEYSGIEHIVCPGVVQSIKLITRDASERVIRYAFEYARAIGRPRVIVVHKSTIQRLADGLFVNVAKELSKEYPDLTLETELIDNSVLKVVTNPSAYTDAVSVCPNLYGDILSDLNSGLSAGSLGLTPSANIGHKISIFEAVHGSAPDIAGQDKANPTALLLSSVMMLNHMGLTNHADQIQNAVLSTIASGPENRTGDLAGTATTSSFTEAVIKRL
# B2: ^-5IDH1^G15D/IDH2 enzyme (complex, yeast)
# chain 1: AERTLPKKYDGRFTVTLIPGDGVGKEITDSVRTIFEAENIPIDWETINIKQTDHKEGVYEAVESLKRNKIGLKGLWHTPADQTGHGSLNVALRKQLDIYANVALFKSLKGVKTRIPDIDLIVIRENTEGEFSGLEHESVPGVVESLKVMTRPKTERIARFAFDFAKKYNRKSVTAVHKANIMKLGDGLFRNIITEIGQKEYPDIDVSSIIVDNASMQAVAKPHQFDVLVTPSMYGTILGNIGAALIGGPGLVAGANFGRDYAVFEPGSRHVGLDIKGQNVANPTAMILSSTLMLNHLGLNEYATRISKAVHETIAEGKHTTRDIGGSSSTTDFTNEIINKLSTM
# chain 2: B1 chain 2
# B3: ^-5IDH1^G15D/IDH2: truncated -5 IDH1 with G15D replacement plus IDH2; tetrameric (protein)
# chain 1: B2 chain 1
# chain 2: B1 chain 2
# modifications: left off: histidine tag, C-terminal, kept
# B4: ^-5IDH1^G15A/IDH2 enzyme (complex, yeast)
# chain 1: B2 chain 1 with D10A
# chain 2: B1 chain 2
# B5: IDH1^G15D/IDH2 enzyme (complex, yeast)
# chain 1: B1 chain 1 with G15D
# chain 2: B1 chain 2
# B6: ^-5IDH1^D168K/IDH2 (Saccharomyces cerevisiae S288C; D179K) (protein)
# chain 1: B2 chain 1 with D10G, D163K
# chain 2: B1 chain 2
# B7: ^-5IDH1^D168K/IDH2: truncated -5 IDH1 with D168K replacement plus IDH2; tetrameric (protein)
# chain 1: B2 chain 1 with D10G, D163K
# chain 2: B1 chain 2
# modifications: left off: histidine tag, C-terminal, kept
# B8: wild-type IDH1/IDH2 enzyme (yeast NAD+-specific isocitrate dehydrogenase) (complex)
# chain 1: B1 chain 1
# chain 2: B1 chain 2
# B9: IDH1^G15D/IDH2: full-length IDH1 with G15D substitution plus IDH2; stable tetramer (protein)
# chain 1: B1 chain 1 with G15D
# chain 2: B1 chain 2
# modifications: left off: histidine tag, C-terminal, kept
# B10: ^-5IDH1/IDH2: IDH with five residues truncated from the amino terminus of IDH1; octameric (protein)
# chain 1: B2 chain 1 with D10G
# chain 2: B1 chain 2
# modifications: left off: histidine tag, C-terminal, kept
# B11: ^-5IDH1^D168A/IDH2 enzyme (complex, yeast)
# chain 1: B2 chain 1 with D10G, D163A
# chain 2: B1 chain 2
# B12: truncated ^-5IDH1/IDH2 enzyme (complex, yeast)
# chain 1: B2 chain 1 with D10G
# chain 2: B1 chain 2
# Key:
# [1] = substrate: O=C(O)C[C@H](C(=O)O)[C@@H](O)C(=O)O; assay: Apparent S0.5 for isocitrate; assay type: biochemical; conditions: pH 7.4; 24.0 °C
# SEC = biological target: the molecule itself; assay: SEC
# [2] = tested on: Yeast NAD+-specific isocitrate dehydrogenase (IDH); assay: Kinetic analyses: isocitrate saturation velocity curves of purified IDH enzymes; assay type: biochemical; conditions: for Hill coef. with respect to isocitrate, − AMP: absence of AMP; for Vmax (apparent), + AMP: isocitrate velocity saturation curve; for Vmax (apparent), + AMP / Hill coef. with respect to isocitrate, + AMP: presence of 100 μM AMP
# In short: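 His-tagged IDH purified by Ni2+-NTA, stored at −20 °C in elution buffer with 20% glycerol, quantified by A280. Assays at 24 °C used 40 mM Tris-HCl pH 7.4, 4 mM MgCl2 and 0.5 mM NAD+. D-isocitrate was varied 0–5 mM, with or without 100 μM AMP, and NADH formation was followed. Apparent S0.5 and Hill coefficients came from saturation curves, Vmax as maximum velocity per mg, over two independent experiments.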
# AUC [3] = biological target: the molecule itself; assay: AUC
# AUC [4] = biological target: the molecule itself; assay: AUC; remark: listed apart in the source
molecule,measurement,setting,value
B1,K0.5,[1],0.53/0.10 (±0.10/0) mM
B2,K0.5,[1],0.64/0.14 (±0.03/0.04) mM
same,stoichiometry N,SEC,4
B3,"Hill coef. with respect to isocitrate, − AMP",[2],2.2
same,"Vmax (apparent), + AMP",[2],15.4 units/mg
same,"Hill coef. with respect to isocitrate, + AMP",[2],2.0
same,reduction in apparent Vmax relative to ^-5IDH1/IDH2,[2],~ 50%
B4,stoichiometry N,AUC [3],> 4
B5,K0.5,[1],0.60/0.13 (±0.13/0.01) mM
same,stoichiometry N,AUC [3],4
B6,K0.5,[1],0.61/0.13 (±0.13/0.04) mM
B7,"Hill coef. with respect to isocitrate, − AMP",[2],2.2
same,"Vmax (apparent), + AMP",[2],15.3 units/mg
same,"Hill coef. with respect to isocitrate, + AMP",[2],2.0
same,reduction in apparent Vmax relative to ^-5IDH1/IDH2,[2],~ 50%
B8,stoichiometry N,AUC [4],8
B9,"Hill coef. with respect to isocitrate, − AMP",[2],2.3
same,"Vmax (apparent), + AMP",[2],21.9 units/mg
same,"Hill coef. with respect to isocitrate, + AMP",[2],2.0
same,reduction in apparent Vmax relative to IDH1/IDH2 (wild-type),[2]; relative to IDH1/IDH2,~ 38%
B10,"Hill coef. with respect to isocitrate, − AMP",[2],3.1
same,"Vmax (apparent), + AMP",[2],30.3 units/mg
same,"Hill coef. with respect to isocitrate, + AMP",[2],3.5
B11,stoichiometry N,AUC [4],8
B12,K0.5,[1],0.52/0.11 (±0.04/0.01) mM
same,stoichiometry N,SEC,8
